Source: ChEMBL document CHEMBL1125034, “Design and synthesis of 4H-3,1-benzoxazin-4-ones as potent alternate substrate inhibitors of human leukocyte elastase” (J Med Chem, 1990)

Key:
[1] = molecular target: T1, Neutrophil elastase (Homo sapiens) (UniProt P08246); assay: Component deacylation rate constant for interaction with human leukocyte elastase
T1 sequence (whole entry): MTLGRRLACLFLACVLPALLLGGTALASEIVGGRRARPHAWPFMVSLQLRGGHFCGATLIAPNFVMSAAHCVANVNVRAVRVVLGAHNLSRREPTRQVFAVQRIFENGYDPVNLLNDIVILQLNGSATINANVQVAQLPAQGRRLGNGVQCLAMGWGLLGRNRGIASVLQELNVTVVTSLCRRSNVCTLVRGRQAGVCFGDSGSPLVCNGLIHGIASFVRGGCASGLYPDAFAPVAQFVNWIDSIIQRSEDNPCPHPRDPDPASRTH

[2] = molecular target: T1, Neutrophil elastase (Homo sapiens); assay: Component acylation rate constant for interaction with human leukocyte elastase
[3] = Alkaline hydrolysis rate of the compound; type: ADME
Summary of the method: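 Alkaline hydrolysis rate constants measured at several pH values at 25 °C. Loss of the long-wavelength UV chromophore (λmax typically 300-345 nm) was followed by spectrophotometer.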

Neutrophil elastase = molecular target: T2, Neutrophil elastase (Homo sapiens, UniProt P08246); assay: Inhibition of human leukocyte elastase
T2 sequence (P08246 whole entry): T1 sequence (whole entry)

[4] = Partition coefficient (logD7.4); type: physicochemical; details: octanol/water, pH 7.4

SMILES	Log koff [1]	Log kon [2]	Log kOH- [3]	Ki (Neutrophil elastase)	logD [4]
Cc1cc(N(C)C)cc2nc(NC(C)C)oc(=O)c12	-3.89	2.01	-1.61	1260 nM	
CCCCNc1nc2cc(N)ccc2c(=O)o1	-2.74	3.45	-0.44	646 nM	1.7
CC(C)C[C@H](NC(=O)C1CCCN1c1nc2ccccc2c(=O)o1)C(N)=O (stereo partly drawn)	-3.49	4.18	1.27	21.4 nM	1
CC(C)Nc1nc2ccccc2c(=O)o1	-2.51	4.77	1.21		2.4
CCOC(=O)[C@H](C)Nc1nc2ccccc2c(=O)o1	-2.65	3.41	1.31	871 nM	
CCSc1nc2cccc(C)c2c(=O)o1	-2.85	6.18	1.58	0.933 nM	3.6
CCCNc1nc2cccc(C)c2c(=O)o1	-3.47	4.75			
COc1cc2nc(SCc3c[nH]cn3)oc(=O)c2cc1OC	-2.12	3.84	1.31	1100 nM	
COC(=O)[C@@H](CC(C)C)Nc1nc2ccccc2c(=O)o1	-2.85	4.58	1.32	37.2 nM	3.2
CCSc1nc2ccc(NC(C)=O)cc2c(=O)o1		4	2.24	1450 nM	
CCC(C)CNc1nc2cccc(C)c2c(=O)o1 (stereo not drawn)	-4.13	2.05		661 nM	
COc1cc2nc(SCc3ccccc3)oc(=O)c2cc1OC	-1.91	3.76	0.96	2140 nM	
CC(C)Cc1nc2ccccc2c(=O)o1		4.3		2570 nM	
Cc1cc(C)c2c(=O)oc(NC(C)C)nc2c1	-4.82	3.41	-0.23	5.89 nM	
Cc1cc(N)cc2nc(NC(C)C)oc(=O)c12	-4.75	2.36	-1.09	77.6 nM	
CCCC(C)Nc1nc2cccc(C)c2c(=O)o1 (stereo not drawn)	-2.43	3.7		741 nM	
CSc1nc2cccc(C)c2c(=O)o1	-3.45	5.4	1.9	1.41 nM	
Cc1cccc2nc(OCC(C)C)oc(=O)c12	-4.95	3.85		1.58 nM	
CCSc1nc2cc(OC)c(OC)cc2c(=O)o1		5	1.1	1200 nM	
NC(=O)[C@H](Cc1ccccc1)Nc1nc2ccccc2c(=O)o1	-3.42	3.08	1.26	316 nM	
COC(=O)C(CC(C)C)Nc1nc2ccccc2c(=O)o1 (stereo not drawn)	-2.86	4.32	1.32	66.1 nM	
CCCNC(=O)Nc1ccc2c(=O)oc(NC(C)C)nc2c1	-1.77	4.1	0.39	1350 nM	
Cc1cccc2c(=O)oc(C(F)(F)F)nc12		4	3.09	537 nM	
CCCc1cc(N(C)C)cc2nc(NC(C)C)oc(=O)c12	-3.74	2.81	-2	282 nM	
CC(=O)Nc1ccc2c(=O)oc(NC(C)C)nc2c1			0.92	148 nM	1.2
O=c1oc(-c2ccccc2)nc2ccccc12		4	1.79	9550 nM	

SMILES	Log koff [1]	Log kon [2]	Log kOH- [3]	Ki (Neutrophil elastase)	logD [4]
O=C(c1nc2ccccc2c(=O)o1)[C@@H]1CCCN1	-3	2.95	1.69	1120 nM	
CCSc1nc2ccccc2c(=O)o1			2.19	8.13 nM	3
CCC(CC)Nc1nc2cccc(C)c2c(=O)o1	-2.25	3.89		724 nM	
CCCCNc1nc2cccc(CC)c2c(=O)o1	-3.27	5.11	0.38		3.8
CCOc1nc2cc(N(C)C)ccc2c(=O)o1	-4.85	3.46	-0.1	4.9 nM	
COC(=O)[C@H](CC(C)C)Nc1nc2cc(C)cc(C)c2c(=O)o1			-0.18	1260 nM	4
CC(C)CN(CC(C)C)c1nc2ccccc2c(=O)o1	-3.01	2.18	0.68	6460 nM	
CCOc1nc2cccc(C(Br)Br)c2c(=O)o1	-2.33	7	2.5	0.468 nM	
Cc1nc2c(N)cccc2c(=O)o1		3.3	2.61	7940 nM	
C/C=C/c1cccc2nc(OCC)oc(=O)c12	-4.18	5.54	1.41	0.191 nM	
CCc1cc(N)cc2nc(N3CCCC3C(=O)N[C@@H](CC(C)C)C(N)=O)oc(=O)c12 (stereo partly drawn)			-1.08	115 nM	1.6
O=c1oc(Nc2ccccc2)nc2ccccc12			1.18	11000 nM	3.5
Cc1cccc2c(=O)oc(C(C)(C)C)nc12			0.82	55000 nM	4
CCOC(=O)CCCNc1nc2ccccc2c(=O)o1			1.21	18600 nM	2.3
COc1cccc2nc(Nc3ccccc3)oc(=O)c12			0.41	158000 nM	3.1
CC(=O)NCc1nc2ccccc2c(=O)o1	-2.88	2.24	1.86	7590 nM	
CCSc1nc2c(C)cccc2c(=O)o1		6.3	2.01	28.2 nM	
CCc1ccc2c(=O)oc(NC(C)C)nc2c1			0.69	182 nM	3.2
CC(C)Nc1nc2cc(N(C)C)ccc2c(=O)o1	-3.32	3	-0.74	479 nM	
Cc1nc2cc3ccccc3cc2c(=O)o1			2.19	7240 nM	2.8
CCc1cccc2c(=O)oc(NC(C)C)nc12	-1.62	4.38		1000 nM	
CNc1nc2cccc(C)c2c(=O)o1	-0.82	3.69	0.54		2.3
CCCCN(CCCC)c1nc2ccccc2c(=O)o1	-2.91	2.43	-0.57	4570 nM	
COc1cc(C)c2c(=O)oc(NC(C)C)nc2c1	-3.1	4.32	-0.42	38 nM	
CCCc1cccc2nc(OCC)oc(=O)c12	-4.15	5.49	1.17	0.229 nM	
